Measurements reported in ChEMBL document CHEMBL1140237, “6-(2-Phenylethyl)nicotine: a novel nicotinic cholinergic receptor ligand” (Bioorg Med Chem Lett, 2005).
Calls of active or inactive are those of the source. The rule behind the calls is not given here.

Columns and labels:
[1] = biological target: T1, Neuronal acetylcholine receptor; alpha4/beta2 (Rattus norvegicus, UniProt P09483+P12390); assay: Inhibition of [3H](-)-nicotine binding to rat brain (minus cerebellum) Nicotinic acetylcholine receptor alpha4-beta2; format: tissue-based
In short: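 Rat brain homogenate with cerebellum removed, labelled with [3H](-)nicotine. IC50 taken from a plot of log concentration against percent displacement, then converted to Ki. At least triplicate.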

[2] = test system: Mus musculus; assay: Nicotine-like action of the compound tested in mouse in hypothermia assay at 15 mg/kg sc dose; NA = Not active; format: functional, organism-based; design: dose 15 mg/kg
In short: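 Male ICR mice (20–25 g), at least six per dose, given compound or saline sc. Rectal temperature read by thermistor probe inserted 24 mm, just before and 30 min after injection.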

[3] = test system: Mus musculus; assay: Nicotine-like action of the compound tested in mouse in spontaneous activity assay at 15 mg/kg sc dose; NA = Not active; format: functional, organism-based; design: dose 15 mg/kg
In short: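 Male ICR mice (20–25 g), at least six per dose, given compound or 0.9% saline sc. Placed in individual photocell activity cages 5 min after injection. Beam interruptions counted over the next 10 min.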

[4] = biological target: T1, Neuronal acetylcholine receptor; alpha4/beta2; assay: Inhibition of [3H]epibatidine binding to rat Nicotinic acetylcholine receptor alpha4-beta2; format: protein-complex assay
[5] = test system: Mus musculus; assay: Percent of maximal possible antinociceptive effect at 15 mg/kg dose; failed to produce effect; format: functional
[6] = biological target: Neuronal acetylcholine receptor; alpha2/beta2 (Rattus norvegicus, UniProt P12389+P12390); assay: Binding affinity for rat Nicotinic acetylcholine receptor alpha2-beta2; format: protein-complex assay
In short: (§1)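 Binding run by the NIMH Psychoactive Drug Screening Program under standard protocols, using cloned rat receptor preparations.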

[7] = biological target: Neuronal acetylcholine receptor; alpha2/beta4 (Rattus norvegicus, UniProt P12389+P12392); assay: Binding affinity for rat Nicotinic acetylcholine receptor alpha2-beta4; format: protein-complex assay; in short: as §1
[8] = biological target: Neuronal acetylcholine receptor; alpha3/beta2 (Rattus norvegicus, UniProt P04757+P12390); assay: Binding affinity for rat Nicotinic acetylcholine receptor alpha3-beta2; format: protein-complex assay; in short: as §1
[9] = biological target: Neuronal acetylcholine receptor; alpha3/beta4 (Rattus norvegicus, UniProt P04757+P12392); assay: Binding affinity for rat Nicotinic acetylcholine receptor alpha3-beta4; format: protein-complex assay; in short: as §1
[10] = biological target: Neuronal acetylcholine receptor; alpha4/beta4 (Rattus norvegicus, UniProt P09483+P12392); assay: Binding affinity for rat Nicotinic acetylcholine receptor alpha4-beta4; format: protein-complex assay; in short: as §1
Sequence of Neuronal acetylcholine receptor; alpha4/beta4 (P09483 whole entry): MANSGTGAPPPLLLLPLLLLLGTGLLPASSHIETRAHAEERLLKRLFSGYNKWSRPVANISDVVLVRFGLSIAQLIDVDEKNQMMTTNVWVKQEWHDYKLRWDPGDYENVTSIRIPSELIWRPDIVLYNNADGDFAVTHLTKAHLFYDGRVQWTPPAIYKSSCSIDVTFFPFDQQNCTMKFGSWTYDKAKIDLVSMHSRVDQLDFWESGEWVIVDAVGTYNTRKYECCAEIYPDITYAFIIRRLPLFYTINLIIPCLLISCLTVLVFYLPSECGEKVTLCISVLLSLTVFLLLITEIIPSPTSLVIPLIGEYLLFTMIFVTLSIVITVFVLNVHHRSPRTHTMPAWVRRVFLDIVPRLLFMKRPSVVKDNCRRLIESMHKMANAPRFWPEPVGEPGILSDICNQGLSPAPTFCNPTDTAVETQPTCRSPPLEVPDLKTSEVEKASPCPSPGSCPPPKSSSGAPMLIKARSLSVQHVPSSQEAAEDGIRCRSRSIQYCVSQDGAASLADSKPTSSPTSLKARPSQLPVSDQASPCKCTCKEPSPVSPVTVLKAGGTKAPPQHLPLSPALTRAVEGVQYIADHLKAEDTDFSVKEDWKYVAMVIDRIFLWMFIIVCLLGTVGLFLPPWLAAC
Sequence of Neuronal acetylcholine receptor; alpha4/beta4 (P12392 whole entry): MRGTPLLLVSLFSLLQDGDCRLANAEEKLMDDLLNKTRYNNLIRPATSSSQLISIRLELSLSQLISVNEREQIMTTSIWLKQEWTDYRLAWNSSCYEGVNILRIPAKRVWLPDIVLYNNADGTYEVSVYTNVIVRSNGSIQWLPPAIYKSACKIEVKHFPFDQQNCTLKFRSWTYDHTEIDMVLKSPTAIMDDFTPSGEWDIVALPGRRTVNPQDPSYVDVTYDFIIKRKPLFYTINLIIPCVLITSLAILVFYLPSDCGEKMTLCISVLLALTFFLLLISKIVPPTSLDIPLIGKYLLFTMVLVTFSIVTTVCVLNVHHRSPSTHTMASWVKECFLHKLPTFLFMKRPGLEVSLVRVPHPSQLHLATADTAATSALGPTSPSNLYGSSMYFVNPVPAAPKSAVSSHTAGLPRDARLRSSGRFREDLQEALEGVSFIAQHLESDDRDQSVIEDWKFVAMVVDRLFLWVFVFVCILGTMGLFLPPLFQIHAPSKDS

T1 sequence (P09483 whole entry): as the sequence (P09483 whole entry) above
T1 sequence (P12390 whole entry): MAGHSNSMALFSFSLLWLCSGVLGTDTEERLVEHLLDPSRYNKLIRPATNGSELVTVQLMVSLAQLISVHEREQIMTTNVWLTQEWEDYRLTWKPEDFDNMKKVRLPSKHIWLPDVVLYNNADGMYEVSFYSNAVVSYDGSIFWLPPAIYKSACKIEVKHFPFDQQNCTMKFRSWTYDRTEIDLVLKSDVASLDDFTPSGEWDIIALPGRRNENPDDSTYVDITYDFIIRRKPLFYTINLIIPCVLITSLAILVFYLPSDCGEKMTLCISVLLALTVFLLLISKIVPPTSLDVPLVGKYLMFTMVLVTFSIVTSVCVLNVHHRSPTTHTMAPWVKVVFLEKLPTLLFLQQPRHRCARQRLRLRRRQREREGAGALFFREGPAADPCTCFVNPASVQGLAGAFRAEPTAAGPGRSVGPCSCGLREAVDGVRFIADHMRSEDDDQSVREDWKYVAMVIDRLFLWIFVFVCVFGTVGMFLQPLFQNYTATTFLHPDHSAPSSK
Sequence of Neuronal acetylcholine receptor; alpha3/beta4 (P04757 whole entry): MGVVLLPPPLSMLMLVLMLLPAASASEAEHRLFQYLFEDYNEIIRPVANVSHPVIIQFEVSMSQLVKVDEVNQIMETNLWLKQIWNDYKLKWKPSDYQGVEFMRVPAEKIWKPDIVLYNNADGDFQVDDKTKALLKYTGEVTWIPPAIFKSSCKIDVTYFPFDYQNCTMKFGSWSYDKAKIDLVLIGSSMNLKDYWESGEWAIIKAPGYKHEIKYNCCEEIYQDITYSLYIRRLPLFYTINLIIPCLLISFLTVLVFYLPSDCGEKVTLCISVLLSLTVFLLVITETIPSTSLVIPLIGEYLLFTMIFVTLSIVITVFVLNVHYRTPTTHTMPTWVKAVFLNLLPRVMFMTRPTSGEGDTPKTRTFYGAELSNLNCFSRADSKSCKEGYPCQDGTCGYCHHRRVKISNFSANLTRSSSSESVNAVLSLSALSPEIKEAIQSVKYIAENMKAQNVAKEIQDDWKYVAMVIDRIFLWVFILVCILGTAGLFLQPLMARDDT
Sequence of Neuronal acetylcholine receptor; alpha3/beta4 (P12392 whole entry): as the sequence (P12392 whole entry) above
Sequence of Neuronal acetylcholine receptor; alpha3/beta2 (P04757 whole entry): as the sequence (P04757 whole entry) above
Sequence of Neuronal acetylcholine receptor; alpha3/beta2 (P12390 whole entry): as the sequence (P12390 whole entry) above
Sequence of Neuronal acetylcholine receptor; alpha2/beta4 (P12389 whole entry): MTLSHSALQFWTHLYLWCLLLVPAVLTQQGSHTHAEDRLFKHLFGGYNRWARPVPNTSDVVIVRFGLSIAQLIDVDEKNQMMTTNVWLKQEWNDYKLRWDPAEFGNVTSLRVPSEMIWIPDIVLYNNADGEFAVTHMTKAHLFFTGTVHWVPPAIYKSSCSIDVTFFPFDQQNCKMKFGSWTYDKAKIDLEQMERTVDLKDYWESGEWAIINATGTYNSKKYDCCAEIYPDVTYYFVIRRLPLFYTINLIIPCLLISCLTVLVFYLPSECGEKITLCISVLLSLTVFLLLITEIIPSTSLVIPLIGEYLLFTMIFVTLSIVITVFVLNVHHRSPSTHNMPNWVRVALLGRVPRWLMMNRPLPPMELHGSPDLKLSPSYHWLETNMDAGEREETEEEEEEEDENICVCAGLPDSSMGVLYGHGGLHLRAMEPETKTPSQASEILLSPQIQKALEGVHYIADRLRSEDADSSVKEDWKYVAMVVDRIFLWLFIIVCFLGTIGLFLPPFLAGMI
Sequence of Neuronal acetylcholine receptor; alpha2/beta4 (P12392 whole entry): as the sequence (P12392 whole entry) above
Sequence of Neuronal acetylcholine receptor; alpha2/beta2 (P12389 whole entry): as the sequence (P12389 whole entry) above
Sequence of Neuronal acetylcholine receptor; alpha2/beta2 (P12390 whole entry): as the sequence (P12390 whole entry) above

SMILES	Ki [1]	further results
CCc1ccc(C2CCCN2C)cn1 (stereo not given)	5.6 nM	
CN1CCCC1c1ccc(CCCc2ccccc2)nc1 (single isomer, unassigned; (-))	72 nM	
CN1CCCC1c1ccc(CC(O)c2ccccc2)nc1 (stereo not given)	275 nM	
CN1CCCC1c1ccc(C(=O)O)nc1 (stereo not given)	> 10000 nM	
CN1CCCC1c1ccc(CCc2ccc(Cl)cc2)nc1 (stereo not given)	40 nM	
CCN(C)CCc1ccc(CCc2ccccc2)nc1	> 10000 nM	
CCCc1ccc(C2CCCN2C)cn1 (stereo not given)	17 nM	
CN1CCCC1c1ccc(/C=C/c2ccccc2)nc1 (stereo not given)	350 nM	
CN1CCCC1c1ccc(CCCc2ccccc2)nc1 (single isomer, unassigned; (+))	> 10000 nM	
CN1CCCC1c1ccc(CCc2ccccc2)nc1 (stereo not given)	15 nM	Activity [2]: inactive; Activity [3]: inactive; Ki [4]: 200 nM; MPE [5]: 2%; Ki [6]: 490 nM; Ki [7]: 1200 nM; Ki [8]: 2000 nM; Ki [9]: 4600 nM; Ki [10]: 400 nM
COc1ccc(CCc2ccc(C3CCCN3C)cn2)cc1 (stereo not given)	10 nM	
